# Source: ChEMBL document CHEMBL1143805, “Synthesis and antimicrobial activities of some novel 1,2,4-triazolo[3,4-b]-1,3,4-thiadiazoles and 1,2,4-triazolo[3,4-b]-1,3,4-thiadiazines carrying thioalkyl and sulphonyl phenoxy moieties” (2007)
# Tested on: Talaromyces marneffei
# Test: Antifungal activity against Penicillium marneffei
# Format: functional
# Settings: not given
# How it was run: (§1)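 Agar-well diffusion on Sabouraud agar at pH 5.7. Plates were lawned with a saline spore suspension (one loopful in 3 ml), decanted and dried 1 h at 37 °C. Compounds in DMSO went into punched wells, with a DMSO solvent control. Plates were run in triplicate and kept at 37 °C for 3-4 days, with inhibition-zone diameter as read-out.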
row,Compound,inhibition zone (IZ)
1,CSc1ccc(OCc2nnc3sc(-c4cccc(Cl)c4Cl)nn23)cc1,16 mm
2,CCSc1ccc(OCc2nnc3sc(-c4ccccc4Cl)nn23)cc1,<10 mm
3,CCSc1ccc(OCc2nnc3sc(-c4cccc(Cl)c4Cl)nn23)cc1,<10 mm
4,CSc1ccc(OCc2nnc3sc(-c4ccc(N)cc4)nn23)cc1,16 mm

# Same assay, conditions: Talaromyces marneffei
row,MIC,Compound
1,6.25 µg/mL,CSc1ccc(OCc2nnc3sc(-c4cccc(Cl)c4Cl)nn23)cc1
2,25 µg/mL,CCSc1ccc(OCc2nnc3sc(-c4ccccc4Cl)nn23)cc1
3,25 µg/mL,CCSc1ccc(OCc2nnc3sc(-c4cccc(Cl)c4Cl)nn23)cc1
4,6.25 µg/mL,CSc1ccc(OCc2nnc3sc(-c4ccc(N)cc4)nn23)cc1

# Tested on: Aspergillus fumigatus
# Test: Antifungal activity against Aspergillus fumigatus NCIM 902
# Format: functional
# Settings: not given
row,Compound,inhibition zone (IZ)
1,CSc1ccc(OCc2nnc3sc(-c4cccc(Cl)c4Cl)nn23)cc1,16 mm
2,CCSc1ccc(OCc2nnc3sc(-c4ccccc4Cl)nn23)cc1,<10 mm
3,CCSc1ccc(OCc2nnc3sc(-c4cccc(Cl)c4Cl)nn23)cc1,<10 mm
4,CSc1ccc(OCc2nnc3sc(-c4ccc(N)cc4)nn23)cc1,16 mm

# Same assay, conditions: Aspergillus fumigatus, NCIM 902
row,MIC,Compound
1,6.25 µg/mL,CSc1ccc(OCc2nnc3sc(-c4cccc(Cl)c4Cl)nn23)cc1
2,25 µg/mL,CCSc1ccc(OCc2nnc3sc(-c4ccccc4Cl)nn23)cc1
3,25 µg/mL,CCSc1ccc(OCc2nnc3sc(-c4cccc(Cl)c4Cl)nn23)cc1
4,6.25 µg/mL,CSc1ccc(OCc2nnc3sc(-c4ccc(N)cc4)nn23)cc1

# Tested on: Staphylococcus aureus
# Test: Antibacterial activity against Staphylococcus aureus ATCC 25923
# Format: functional
# Settings: not given
# How it was run: (§2)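 MIC by serial dilution in Mueller-Hinton broth tubes, pH adjusted to 5.0 with phosphate buffer. A standardized bacterial suspension was inoculated and incubated 16-18 h at 37 °C, and MIC was read as the lowest concentration with no visible growth. Zones were also measured in agar wells on seeded plates, with compounds in DMSO and a DMSO control, triplicate plates, 37 °C for 3-4 days.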
row,Compound,inhibition zone (IZ)
1,CSc1ccc(OCc2nnc3sc(-c4cccc(Cl)c4Cl)nn23)cc1,16 mm
2,CCSc1ccc(OCc2nnc3sc(-c4ccccc4Cl)nn23)cc1,<10 mm
3,CCSc1ccc(OCc2nnc3sc(-c4cccc(Cl)c4Cl)nn23)cc1,<10 mm
4,CSc1ccc(OCc2nnc3sc(-c4ccc(N)cc4)nn23)cc1,16 mm

# Same assay, conditions: Staphylococcus aureus, ATCC 25923
row,MIC,Compound
1,6.25 µg/mL,CSc1ccc(OCc2nnc3sc(-c4cccc(Cl)c4Cl)nn23)cc1
2,25 µg/mL,CCSc1ccc(OCc2nnc3sc(-c4ccccc4Cl)nn23)cc1
3,25 µg/mL,CCSc1ccc(OCc2nnc3sc(-c4cccc(Cl)c4Cl)nn23)cc1
4,6.25 µg/mL,CSc1ccc(OCc2nnc3sc(-c4ccc(N)cc4)nn23)cc1

# Tested on: Aspergillus flavus
# Test: Antifungal activity against Aspergillus flavus NCIM 524
# Format: functional
# Settings: not given
# How it was run: as §1
row,Compound,inhibition zone (IZ)
1,CSc1ccc(OCc2nnc3sc(-c4cccc(Cl)c4Cl)nn23)cc1,16 mm
2,CCSc1ccc(OCc2nnc3sc(-c4ccccc4Cl)nn23)cc1,<10 mm
3,CCSc1ccc(OCc2nnc3sc(-c4cccc(Cl)c4Cl)nn23)cc1,<10 mm
4,CSc1ccc(OCc2nnc3sc(-c4ccc(N)cc4)nn23)cc1,16 mm

# Same assay, conditions: Aspergillus flavus, NCIM 524
row,MIC,Compound
1,6.25 µg/mL,CSc1ccc(OCc2nnc3sc(-c4cccc(Cl)c4Cl)nn23)cc1
2,25 µg/mL,CCSc1ccc(OCc2nnc3sc(-c4ccccc4Cl)nn23)cc1
3,25 µg/mL,CCSc1ccc(OCc2nnc3sc(-c4cccc(Cl)c4Cl)nn23)cc1
4,6.25 µg/mL,CSc1ccc(OCc2nnc3sc(-c4ccc(N)cc4)nn23)cc1

# Tested on: Klebsiella pneumoniae
# Test: Antibacterial activity against Klebsiella pneumoniae
# Format: functional
# Settings: not given
# How it was run: as §2
row,Compound,inhibition zone (IZ)
1,CSc1ccc(OCc2nnc3sc(-c4cccc(Cl)c4Cl)nn23)cc1,16 mm
2,CCSc1ccc(OCc2nnc3sc(-c4ccccc4Cl)nn23)cc1,<10 mm
3,CCSc1ccc(OCc2nnc3sc(-c4cccc(Cl)c4Cl)nn23)cc1,<10 mm
4,CSc1ccc(OCc2nnc3sc(-c4ccc(N)cc4)nn23)cc1,16 mm

# Same assay, conditions: Klebsiella pneumoniae
row,MIC,Compound
1,6.25 µg/mL,CSc1ccc(OCc2nnc3sc(-c4cccc(Cl)c4Cl)nn23)cc1
2,25 µg/mL,CCSc1ccc(OCc2nnc3sc(-c4ccccc4Cl)nn23)cc1
3,25 µg/mL,CCSc1ccc(OCc2nnc3sc(-c4cccc(Cl)c4Cl)nn23)cc1
4,6.25 µg/mL,CSc1ccc(OCc2nnc3sc(-c4ccc(N)cc4)nn23)cc1

# Tested on: Escherichia coli
# Test: Antibacterial activity against Escherichia coli ATCC 25922
# Format: functional
# Settings: not given
# How it was run: as §2
row,Compound,inhibition zone (IZ)
1,CSc1ccc(OCc2nnc3sc(-c4cccc(Cl)c4Cl)nn23)cc1,16 mm
2,CCSc1ccc(OCc2nnc3sc(-c4ccccc4Cl)nn23)cc1,<10 mm
3,CCSc1ccc(OCc2nnc3sc(-c4cccc(Cl)c4Cl)nn23)cc1,<10 mm
4,CSc1ccc(OCc2nnc3sc(-c4ccc(N)cc4)nn23)cc1,16 mm

# Same assay, conditions: Escherichia coli, ATCC 25922
row,MIC,Compound
1,6.25 µg/mL,CSc1ccc(OCc2nnc3sc(-c4cccc(Cl)c4Cl)nn23)cc1
2,25 µg/mL,CCSc1ccc(OCc2nnc3sc(-c4ccccc4Cl)nn23)cc1
3,25 µg/mL,CCSc1ccc(OCc2nnc3sc(-c4cccc(Cl)c4Cl)nn23)cc1
4,6.25 µg/mL,CSc1ccc(OCc2nnc3sc(-c4ccc(N)cc4)nn23)cc1

# Tested on: Pseudomonas aeruginosa
# Test: Antibacterial activity against Pseudomonas aeruginosa ATCC 27853
# Format: functional
# Settings: not given
# How it was run: as §2
row,Compound,inhibition zone (IZ)
1,CSc1ccc(OCc2nnc3sc(-c4cccc(Cl)c4Cl)nn23)cc1,16 mm
2,CCSc1ccc(OCc2nnc3sc(-c4ccccc4Cl)nn23)cc1,<10 mm
3,CCSc1ccc(OCc2nnc3sc(-c4cccc(Cl)c4Cl)nn23)cc1,<10 mm
4,CSc1ccc(OCc2nnc3sc(-c4ccc(N)cc4)nn23)cc1,16 mm

# Same assay, conditions: Pseudomonas aeruginosa, ATCC 27853
row,MIC,Compound
1,6.25 µg/mL,CSc1ccc(OCc2nnc3sc(-c4cccc(Cl)c4Cl)nn23)cc1
2,25 µg/mL,CCSc1ccc(OCc2nnc3sc(-c4ccccc4Cl)nn23)cc1
3,25 µg/mL,CCSc1ccc(OCc2nnc3sc(-c4cccc(Cl)c4Cl)nn23)cc1
4,6.25 µg/mL,CSc1ccc(OCc2nnc3sc(-c4ccc(N)cc4)nn23)cc1

# Tested on: Trichophyton benhamiae
# Test: Antifungal activity against Trichophyton mentagrophytes
# Format: functional, Arthroderma benhamiae
# Settings: not given
# How it was run: as §1
row,Compound,inhibition zone (IZ)
1,CSc1ccc(OCc2nnc3sc(-c4cccc(Cl)c4Cl)nn23)cc1,16 mm
2,CCSc1ccc(OCc2nnc3sc(-c4ccccc4Cl)nn23)cc1,<10 mm
3,CCSc1ccc(OCc2nnc3sc(-c4cccc(Cl)c4Cl)nn23)cc1,<10 mm
4,CSc1ccc(OCc2nnc3sc(-c4ccc(N)cc4)nn23)cc1,16 mm

# Same assay, conditions: Trichophyton benhamiae
row,MIC,Compound
1,6.25 µg/mL,CSc1ccc(OCc2nnc3sc(-c4cccc(Cl)c4Cl)nn23)cc1
2,25 µg/mL,CCSc1ccc(OCc2nnc3sc(-c4ccccc4Cl)nn23)cc1
3,25 µg/mL,CCSc1ccc(OCc2nnc3sc(-c4cccc(Cl)c4Cl)nn23)cc1
4,6.25 µg/mL,CSc1ccc(OCc2nnc3sc(-c4ccc(N)cc4)nn23)cc1
